≈ marks a conversion by molar mass, not a printed value.
Key:
Type in all cases: functional
Streptococcus pneumoniae [1] = assay: Antibacterial activity against penicillin intermediate-resistant Streptococcus pneumoniae isolate I1 by agar dilution method
Outline: (§1)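 MIC determined by agar dilution on Mueller–Hinton agar against clinically isolated penicillin-intermediate-resistant S. pneumoniae.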

Staphylococcus aureus [2] = assay: Antibacterial activity against methicillin-susceptible Staphylococcus aureus ATCC 29213 by agar dilution method
Outline: (§2)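 MIC determined by agar dilution on Mueller–Hinton agar against reference strains.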

Staphylococcus aureus [3] = assay: Antibacterial activity against methicillin-resistant Staphylococcus aureus 1 by agar dilution method
Outline: (§3)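 MIC determined by agar dilution on Mueller–Hinton agar against clinical strains of methicillin-resistant S. aureus.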

Staphylococcus aureus [4] = assay: Antibacterial activity against methicillin-resistant Staphylococcus aureus 2 by agar dilution method; outline: as §3
Staphylococcus aureus [5] = assay: Antibacterial activity against methicillin-resistant Staphylococcus aureus 3 by agar dilution method; outline: as §3
Staphylococcus aureus [6] = assay: Antibacterial activity against methicillin-susceptible Staphylococcus aureus isolate 1 by agar dilution method
Outline: (§4)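 MIC determined by agar dilution on Mueller–Hinton agar against clinically isolated methicillin-susceptible S. aureus.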

Staphylococcus aureus [7] = assay: Antibacterial activity against methicillin-susceptible Staphylococcus aureus isolate 2 by agar dilution method; outline: as §4
Staphylococcus aureus [8] = assay: Antibacterial activity against methicillin-susceptible Staphylococcus aureus isolate 3 by agar dilution method; outline: as §4
Streptococcus pneumoniae [9] = assay: Antibacterial activity against Streptococcus pneumoniae ATCC 49619 by agar dilution method; conditions: ATCC49619; outline: as §2
Streptococcus pneumoniae [10] = assay: Antibacterial activity against penicillin intermediate-resistant Streptococcus pneumoniae isolate I2 by agar dilution method; outline: as §1
Streptococcus pneumoniae [11] = assay: Antibacterial activity against penicillin intermediate-resistant Streptococcus pneumoniae isolate I3 by agar dilution method; outline: as §1
Streptococcus pneumoniae [12] = assay: Antibacterial activity against penicillin-susceptible Streptococcus pneumoniae isolate S1 by agar dilution method
Outline: (§5)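 MIC measured by agar dilution on Mueller–Hinton agar. Strains were a reference culture and clinically isolated strains. The pneumococcal isolates were penicillin-susceptible clinical isolates.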

Streptococcus pneumoniae [13] = assay: Antibacterial activity against penicillin-susceptible Streptococcus pneumoniae isolate S2 by agar dilution method; outline: as §5
Streptococcus pyogenes [14] = assay: Antibacterial activity against Streptococcus pyogenes ATCC 8668 by agar dilution method; outline: as §5
Streptococcus pyogenes [15] = assay: Antibacterial activity against Streptococcus pyogenes isolate 1 by agar dilution method; outline: as §5
Streptococcus pyogenes [16] = assay: Antibacterial activity against Streptococcus pyogenes isolate 2 by agar dilution method; outline: as §5
Streptococcus pyogenes [17] = assay: Antibacterial activity against Streptococcus pyogenes isolate 3 by agar dilution method; outline: as §5

SMILES | MIC (Streptococcus pneumoniae [1]) [µg/mL] | MIC (Staphylococcus aureus [2]) [µg/mL] | MIC (Staphylococcus aureus [3]) [µg/mL] | MIC (Staphylococcus aureus [4]) [µg/mL] | MIC (Staphylococcus aureus [5]) [µg/mL] | MIC (Staphylococcus aureus [6]) [µg/mL] | MIC (Staphylococcus aureus [7]) [µg/mL] | MIC (Staphylococcus aureus [8]) [µg/mL] | MIC (Streptococcus pneumoniae [9]) [µg/mL] | MIC (Streptococcus pneumoniae [10]) [µg/mL] | MIC (Streptococcus pneumoniae [11]) [µg/mL] | MIC (Streptococcus pneumoniae [12]) [µg/mL] | MIC (Streptococcus pneumoniae [13]) [µg/mL] | MIC (Streptococcus pyogenes [14]) [µg/mL] | MIC (Streptococcus pyogenes [15]) [µg/mL] | MIC (Streptococcus pyogenes [16]) [µg/mL] | MIC (Streptococcus pyogenes [17]) [µg/mL] | MIC50 (Streptococcus pneumoniae [1]) [µM] | MIC50 (Streptococcus pneumoniae [10]) [µM] | MIC50 (Streptococcus pneumoniae [11]) [µM]
CC[C@H]1OC(=O)[C@H](C)C(=O)[C@H](C)[C@@H](O[C@@H]2O[C@H](C)C[C@H](N(C)C)[C@H]2O)[C@](C)(OC)C[C@@H](C)/C(=N\OC/C=C/c2cccs2)[C@H](C)[C@@H](O)[C@]1(C)O | 32 (≈ 44.1 µM) | 0.5 (≈ 0.69 µM) | 128 (≈ 177 µM) | 128 (≈ 177 µM) | 0.25 (≈ 0.345 µM) | 0.5 (≈ 0.69 µM) | 0.25 (≈ 0.345 µM) | 0.25 (≈ 0.345 µM) | 0.06 (≈ 0.0828 µM) | 0.125 (≈ 0.172 µM) | 0.125 (≈ 0.172 µM) | 0.06 (≈ 0.0828 µM) | 0.06 (≈ 0.0828 µM) | 0.06 (≈ 0.0828 µM) | 0.06 (≈ 0.0828 µM) | 0.06 (≈ 0.0828 µM) | 0.06 (≈ 0.0828 µM) |  |  | 
CC[C@H]1OC(=O)[C@H](C)C(=O)[C@H](C)[C@@H](O[C@@H]2O[C@H](C)C[C@H](N(C)C)[C@H]2O)[C@](C)(OC)C[C@@H](C)/C(=N\OC/C=C/c2cnc3ccccc3c2)[C@H](C)[C@@H](O)[C@]1(C)O | 64 (≈ 83.1 µM) | 0.25 (≈ 0.325 µM) | 128 (≈ 166 µM) | 128 (≈ 166 µM) | 0.25 (≈ 0.325 µM) | 0.25 (≈ 0.325 µM) | 0.25 (≈ 0.325 µM) | 0.25 (≈ 0.325 µM) | 0.06 (≈ 0.0779 µM) | 0.06 (≈ 0.0779 µM) | 4 (≈ 5.19 µM) | 0.06 (≈ 0.0779 µM) | 0.06 (≈ 0.0779 µM) | 0.06 (≈ 0.0779 µM) | 0.06 (≈ 0.0779 µM) | 0.06 (≈ 0.0779 µM) | 0.06 (≈ 0.0779 µM) |  |  | 
CC[C@H]1OC(=O)[C@H](C)C(=O)[C@H](C)[C@@H](O[C@@H]2O[C@H](C)C[C@H](N(C)C)[C@H]2O)[C@](C)(OC)C[C@@H](C)/C(=N\OC/C=C/c2ccc3[nH]ccc3c2)[C@H](C)[C@@H](O)[C@]1(C)O | 32 (≈ 42.2 µM) | 1 (≈ 1.32 µM) | 128 (≈ 169 µM) | 128 (≈ 169 µM) | 1 (≈ 1.32 µM) | 1 (≈ 1.32 µM) | 1 (≈ 1.32 µM) | 1 (≈ 1.32 µM) | 0.25 (≈ 0.33 µM) | 0.25 (≈ 0.33 µM) | 0.25 (≈ 0.33 µM) | 0.06 (≈ 0.0792 µM) | 0.06 (≈ 0.0792 µM) | 0.25 (≈ 0.33 µM) | 0.06 (≈ 0.0792 µM) | 0.25 (≈ 0.33 µM) | 0.25 (≈ 0.33 µM) |  |  | 
CC[C@H]1OC(=O)[C@H](C)C(=O)[C@H](C)[C@@H](O[C@@H]2O[C@H](C)C[C@H](N(C)C)[C@H]2O)[C@](C)(OC)C[C@@H](C)/C(=N\OC/C=C/c2ccc3c(c2)CCC3=O)[C@H](C)[C@@H](O)[C@]1(C)O | 64 (≈ 82.8 µM) | 1 (≈ 1.29 µM) | 128 (≈ 166 µM) | 128 (≈ 166 µM) | 1 (≈ 1.29 µM) | 1 (≈ 1.29 µM) | 1 (≈ 1.29 µM) | 1 (≈ 1.29 µM) | 0.25 (≈ 0.323 µM) | 0.25 (≈ 0.323 µM) | 8 (≈ 10.3 µM) | 0.06 (≈ 0.0776 µM) | 0.06 (≈ 0.0776 µM) | 0.25 (≈ 0.323 µM) | 0.06 (≈ 0.0776 µM) | 0.25 (≈ 0.323 µM) | 0.25 (≈ 0.323 µM) |  |  | 
CC[C@H]1OC(=O)[C@H](C)C(=O)[C@H](C)[C@@H](O[C@@H]2O[C@H](C)C[C@H](N(C)C)[C@H]2O)[C@](C)(OC)C[C@@H](C)/C(=N\OC/C=C/c2cccc(C3OCCO3)c2)[C@H](C)[C@@H](O)[C@]1(C)O | 64 (≈ 80.9 µM) | 0.5 (≈ 0.632 µM) | 128 (≈ 162 µM) | 128 (≈ 162 µM) | 1 (≈ 1.26 µM) | 1 (≈ 1.26 µM) | 1 (≈ 1.26 µM) | 0.5 (≈ 0.632 µM) | 0.25 (≈ 0.316 µM) | 0.25 (≈ 0.316 µM) | 0.25 (≈ 0.316 µM) | 0.06 (≈ 0.0759 µM) | 0.06 (≈ 0.0759 µM) | 0.25 (≈ 0.316 µM) | 0.06 (≈ 0.0759 µM) | 0.25 (≈ 0.316 µM) | 0.25 (≈ 0.316 µM) |  |  | 
CC[C@H]1OC(=O)[C@H](C)C(=O)[C@H](C)[C@@H](O[C@@H]2O[C@H](C)C[C@H](N(C)C)[C@H]2O)[C@](C)(OC)C[C@@H](C)/C(=N\OC/C=C/c2ccc3c(c2)OCO3)[C@H](C)[C@@H](O)[C@]1(C)O | 64 (≈ 83.9 µM) | 1 (≈ 1.31 µM) | 128 (≈ 168 µM) | 128 (≈ 168 µM) | 1 (≈ 1.31 µM) | 1 (≈ 1.31 µM) | 0.5 (≈ 0.655 µM) | 0.5 (≈ 0.655 µM) | 0.25 (≈ 0.328 µM) | 0.25 (≈ 0.328 µM) | 0.25 (≈ 0.328 µM) | 0.06 (≈ 0.0786 µM) | 0.06 (≈ 0.0786 µM) | 0.25 (≈ 0.328 µM) | 0.06 (≈ 0.0786 µM) | 0.25 (≈ 0.328 µM) | 0.25 (≈ 0.328 µM) |  |  | 
CC[C@H]1OC(=O)[C@H](C)[C@@H](O[C@H]2C[C@@](C)(OC)[C@@H](O)[C@H](C)O2)[C@H](C)[C@@H](O[C@@H]2O[C@H](C)C[C@H](N(C)C)[C@H]2O)[C@](C)(O)C[C@@H](C)C(=O)[C@H](C)[C@@H](O)[C@]1(C)O [ERYTHROMYCIN] |  |  |  |  |  |  |  |  |  |  |  |  |  |  |  |  |  | > 128 | > 128 | > 128

Reference: ChEMBL document CHEMBL1156205, “Synthesis and antibacterial activity of new 9-O-arylpropenyloxime ketolides” (2010)
